Source: ChEMBL document CHEMBL1153941, “Synthesis, molecular modeling, and selective inhibitory activity against human monoamine oxidases of 3-carboxamido-7-substituted coumarins” (J Med Chem, 2009)

Key:
[1] = target: T1, Amine oxidase [flavin-containing] B (Homo sapiens, UniProt P27338); test: Inhibition of human recombinant MAOB expressed in BTI-TN-5B1-4 cells assessed as effect on H2O2 production from para-tyramine at 1 mM by fluorimetric method; type: cell-based
T1 sequence (P27338 whole entry): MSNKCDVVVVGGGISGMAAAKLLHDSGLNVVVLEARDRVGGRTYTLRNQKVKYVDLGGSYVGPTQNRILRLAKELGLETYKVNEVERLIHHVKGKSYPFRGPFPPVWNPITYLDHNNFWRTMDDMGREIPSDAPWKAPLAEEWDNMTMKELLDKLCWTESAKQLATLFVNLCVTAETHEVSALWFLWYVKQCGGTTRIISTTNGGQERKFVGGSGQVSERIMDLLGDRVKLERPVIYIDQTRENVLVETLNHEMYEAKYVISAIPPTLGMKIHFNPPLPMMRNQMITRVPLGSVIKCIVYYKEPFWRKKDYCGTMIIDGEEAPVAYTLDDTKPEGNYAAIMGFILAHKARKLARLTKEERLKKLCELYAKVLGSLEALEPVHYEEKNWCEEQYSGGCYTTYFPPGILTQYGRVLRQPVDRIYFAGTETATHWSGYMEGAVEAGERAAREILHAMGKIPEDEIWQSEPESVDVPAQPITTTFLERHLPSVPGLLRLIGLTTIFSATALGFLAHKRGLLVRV
Outline: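 Drugs preincubated with enzyme 15 min, 37 °C, 0.05 M sodium phosphate pH 7.4. Amplex Red 200 µM, HRP 1 U/mL, p-tyramine 1 mM (final) added. Resorufin fluorescence (ex 545/em 590 nm) read over 15 min at 37 °C, enzyme-free background subtracted.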

[2] = target: T2, Amine oxidase [flavin-containing] A (Homo sapiens, UniProt P21397); test: Inhibition of human recombinant MAOA expressed in BTI-TN-5B1-4 cells assessed as effect on H2O2 production from para-tyramine by fluorimetric method; type: cell-based
T2 sequence (P21397 whole entry): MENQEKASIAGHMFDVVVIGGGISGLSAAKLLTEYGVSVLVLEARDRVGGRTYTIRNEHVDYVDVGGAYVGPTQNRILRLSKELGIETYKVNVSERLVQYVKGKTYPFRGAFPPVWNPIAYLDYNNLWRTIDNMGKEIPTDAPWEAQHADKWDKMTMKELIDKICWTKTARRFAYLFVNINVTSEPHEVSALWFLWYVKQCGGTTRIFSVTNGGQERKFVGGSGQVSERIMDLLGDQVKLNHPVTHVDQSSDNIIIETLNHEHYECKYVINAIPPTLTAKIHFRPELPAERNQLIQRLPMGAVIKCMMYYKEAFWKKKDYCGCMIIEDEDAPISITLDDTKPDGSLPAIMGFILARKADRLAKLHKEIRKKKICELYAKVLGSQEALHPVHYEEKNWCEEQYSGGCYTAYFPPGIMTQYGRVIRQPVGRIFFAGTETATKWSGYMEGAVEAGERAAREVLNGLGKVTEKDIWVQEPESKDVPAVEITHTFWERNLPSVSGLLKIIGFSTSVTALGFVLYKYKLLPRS

[3] = target: T2, Amine oxidase [flavin-containing] A; test: Inhibition of human recombinant MAOA expressed in BTI-TN-5B1-4 cells assessed as effect on H2O2 production from para-tyramine at 100 uM by fluorimetric method; type: cell-based
Outline: (§1)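 Enzyme and test drug were preincubated 15 min at 37 °C in 0.05 M sodium phosphate, pH 7.4. Final 1 mM p-tyramine, 200 µM Amplex Red and 1 U/mL HRP were then added. Resorufin fluorescence (ex 545/em 590 nm) was read over 15 min, minus enzyme-free background. Top concentration tested was 100 µM.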

[4] = target: T1, Amine oxidase [flavin-containing] B; test: Inhibition of human recombinant MAOB expressed in BTI-TN-5B1-4 cells assessed as effect on H2O2 production from para-tyramine at 100 uM by fluorimetric method; type: cell-based; outline: as §1
Homo sapiens = organism: Homo sapiens; test: Selectivity index, ratio of IC50 for human recombinant MAOA to IC50 for human recombinant MAOB

SMILES | IC50 [2] | IC50 [3] | other results
O=C(NCCN1CCOCC1)c1ccc(Cl)cc1 [MOCLOBEMIDE] |  |  | IC50 [1]: Not Active
COc1ccc(NC(=O)c2cc3ccccc3oc2=O)cc1OC | 9.45 µM |  | 
C#CCNC(=O)c1cc2ccccc2oc1=O |  | Not Active | IC50 [4]: Not Active
O=C(NCc1ccccc1)c1cc2ccccc2oc1=O |  | Not Active | 
COc1cccc(NC(=O)c2cc3ccccc3oc2=O)c1 |  | Not Active | 
Cc1ccc(C)c(NC(=O)c2cc3ccccc3oc2=O)c1 | 15.9 µM |  | 
O=C(Nc1c(F)cccc1F)c1cc2ccccc2oc1=O | 12.8 µM |  | 
N#Cc1c(F)c(F)c(NC(=O)c2cc3ccc(OCc4ccccc4)cc3oc2=O)c(F)c1F | 61.4 µM |  | 
Cc1cccc(NC(=O)c2cc3ccccc3oc2=O)c1C | 20.6 µM |  | 
CC(C)NC(=O)c1cc2ccc(OCc3ccccc3)cc2oc1=O | 63.5 µM |  | IC50 [4]: Not Active; Ratio IC50 (Homo sapiens): < 0.63
CN(C(=O)c1cc2ccc(OCc3ccccc3)cc2oc1=O)c1ccccc1 |  | Not Active | 
O=C(NC1CCCCC1)c1cc2ccccc2oc1=O |  | Not Active | 
O=C(Nc1ccc(F)cc1)c1cc2ccccc2oc1=O | 13.1 µM |  | 
O=C(Nc1ccccc1Cc1ccccc1)c1cc2ccccc2oc1=O |  | Not Active | 
O=C(Nc1c(F)c(F)c(F)c(F)c1F)c1cc2ccccc2oc1=O |  | Not Active | 
COc1ccc(NC(=O)c2cc3ccccc3oc2=O)cc1 |  | Not Active | 
O=C(NCc1ccccc1)c1cc2ccc(OCc3ccccc3)cc2oc1=O |  | Not Active | 
N#Cc1c(F)c(F)c(NC(=O)c2cc3ccccc3oc2=O)c(F)c1F | 16 µM |  | 
Cc1ccc(NC(=O)c2cc3ccccc3oc2=O)cc1 | 19.5 µM |  | 
COc1ccc(NC(=O)c2cc3ccc(OCc4ccccc4)c(C)c3oc2=O)cc1OC | 48.9 µM |  | 
Cc1cccc(Cl)c1NC(=O)c1cc2ccccc2oc1=O |  | Not Active | 
O=C(NNc1ccccc1)c1cc2ccc(OCc3ccccc3)cc2oc1=O | 41.4 µM |  | 
COc1cc(NC(=O)c2cc3ccc(OCc4ccccc4)cc3oc2=O)cc(OC)c1 | 52.9 µM |  | 
O=C(NCCc1ccccc1)c1cc2ccccc2oc1=O |  | Not Active | IC50 [4]: Not Active
Cc1ccc(NC(=O)c2cc3ccccc3oc2=O)c(C)c1 | 12.3 µM |  | 
CC(C)CNC(=O)c1cc2ccccc2oc1=O |  | Not Active | 

Continued, in another order:

IC50 [2] | IC50 [3] | SMILES | other results
59.6 µM |  | Cc1cccc(Cl)c1NC(=O)c1cc2ccc(OCc3ccc(F)cc3)cc2oc1=O | 
 | Not Active | CC(C)c1ccc(NC(=O)c2cc3ccc(OCc4ccc(F)cc4)cc3oc2=O)cc1 | IC50 [4]: Not Active
55.8 µM |  | O=C(Nc1ccccc1Cc1ccccc1)c1cc2ccc(OCc3ccc(F)cc3)cc2oc1=O | IC50 [4]: Not Active; Ratio IC50 (Homo sapiens): < 0.56
 | Not Active | O=C(Nc1ccc(O)cc1)c1cc2ccccc2oc1=O | 
 | Not Active | O=C(Nc1cccc(F)c1)c1cc2ccccc2oc1=O | 
11.4 µM |  | O=C(Nc1c(F)c(F)nc(F)c1F)c1cc2ccccc2oc1=O | 
9.79 µM |  | Cc1cccc(C)c1NC(=O)c1cc2ccccc2oc1=O | 
18.8 µM |  | Cc1ccc(NC(=O)c2cc3ccccc3oc2=O)cc1C | 
58.6 µM |  | CC(C)CNC(=O)c1cc2ccc(OCc3ccccc3)cc2oc1=O | 
60.9 µM |  | CC(C)c1ccc(NC(=O)c2cc3ccc(OCc4ccccc4)cc3oc2=O)cc1 | 
9.33 µM |  | CS(=O)(=O)c1ccc(NC(=O)c2cc3ccccc3oc2=O)cc1 | 
14.8 µM |  | CSc1ccc(NC(=O)c2cc3ccccc3oc2=O)cc1 | 
51.9 µM |  | O=C(Nc1ccccc1Cc1ccccc1)c1cc2ccc(OCc3ccccc3)cc2oc1=O | 
9.67 µM |  | O=C(Cl)c1ccc(NC(=O)c2cc3ccccc3oc2=O)cc1 | IC50 [4]: Not Active; Ratio IC50 (Homo sapiens): < 0.1
 | Not Active | NCCNC(=O)c1cc2ccccc2oc1=O | 
 | Not Active | O=C(NC1CCCCC1)c1cc2ccc(OCc3ccccc3)cc2oc1=O | 
 | Not Active | CN(Cc1ccccc1)C(=O)c1cc2ccccc2oc1=O | IC50 [4]: Not Active

IC50 [2] | IC50 [3] | SMILES | other results
13.1 µM |  | O=C(Nc1ccccc1)c1cc2ccccc2oc1=O | 
15.7 µM |  | CCc1ccc(NC(=O)c2cc3ccccc3oc2=O)cc1 | 
9.97 µM |  | O=C(O)c1ccc(NC(=O)c2cc3ccccc3oc2=O)cc1 | 
49.7 µM |  | Cc1cccc(Cl)c1NC(=O)c1cc2ccc(OCc3ccccc3)cc2oc1=O | 
16 µM |  | CCOC(=O)c1ccc(NC(=O)c2cc3ccccc3oc2=O)cc1 | IC50 [4]: Not Active; Ratio IC50 (Homo sapiens): < 0.16
15.1 µM |  | CC(C)c1ccc(NC(=O)c2cc3ccccc3oc2=O)cc1 | 
 | Not Active | COc1ccc(NC(=O)c2cc3ccc(OCc4ccccc4)cc3oc2=O)cc1OC | 
58.5 µM |  | N#Cc1c(F)c(F)c(NC(=O)c2cc3ccc(OCc4ccc(F)cc4)cc3oc2=O)c(F)c1F | 
52.6 µM |  | COc1cc(NC(=O)c2cc3ccc(OCc4ccc(F)cc4)cc3oc2=O)cc(OC)c1 | 
49.2 µM |  | COc1ccc(NC(=O)c2cc3ccc(OCc4ccc(F)cc4)cc3oc2=O)cc1OC | 
 | Not Active | O=C(Nc1cccc(C(F)(F)F)c1)c1cc2ccccc2oc1=O | 
 | Not Active | O=C(c1cc2ccccc2oc1=O)N(c1ccccc1)c1ccccc1 | IC50 [4]: Not Active
 | Not Active | CC(C)NC(=O)c1cc2ccccc2oc1=O | 
17.6 µM |  | Cc1cc(C)cc(NC(=O)c2cc3ccccc3oc2=O)c1 | 
 | Not Active | CN(C(=O)c1cc2ccccc2oc1=O)c1ccccc1 | 
14.5 µM |  | Cc1cccc(NC(=O)c2cc3ccccc3oc2=O)c1 | 
61.5 µM |  | COc1cc(NC(=O)c2cc3ccccc3oc2=O)cc(OC)c1 | 
